According to article PMC10427982 (eBioMedicine, 2023):
Marks after values point to notes of the source that are not given here.

What was measured:
[1] = test system: human airway epithelial cells (HAE); conditions: cited from earlier work
[2] = after remdesivir 30 mg/kg i.v.; cited from earlier work
[3] = animal models; cited from earlier work
[4] = Multisite microdialysis pharmacokinetics after molnupiravir; format: in vivo, rat
Procedure, shortened: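 Pregnant Sprague–Dawley rats at gestation day 16 (300 ± 50 g), fasted 12 h and anaesthetised with urethane 1 g/kg i.p. Test compound in normal saline given alone via femoral vein catheter. Unbound drug and metabolite sampled by microdialysis in jugular vein, fetus, placenta and amniotic fluid, perfused with citrate-dextrose solution. Dialysates every 20 min over 6 h, UHPLC-MS/MS. Ratios taken as AUC quotients ×100%. n = 6, mean ± SEM.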

[5] = Multisite microdialysis pharmacokinetics after molnupiravir; format: in vivo, rat; remark: listed apart in the source
Procedure, shortened: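 Pregnant Sprague–Dawley rats (gestation day 16, 300 ± 50 g), fasted 12 h, under urethane anaesthesia (1 g/kg i.p.). Test compound in normal saline, with the ENT inhibitor in 10% DMSO/90% PEG-400, given together via the femoral vein. Microdialysis probes sit in the jugular vein, fetus, placenta and amniotic fluid, perfused with ACD solution. Dialysates are collected every 20 min for 6 h and assayed by UHPLC-MS/MS. n = 6, mean ± SEM.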

[6] = cited from earlier work
human ENT1 = conditions: cited from earlier work
human ENT2 = conditions: cited from earlier work
[7] = single and multiple doses; cited from earlier work
[8] = lactating rats administered molnupiravir; cited from earlier work
[9] = blood, molnupiravir 100 mg/kg i.v. alone
[10] = female, Sprague-Dawley, rat, amniotic fluid dialysate, iv, 100 mg/kg
[11] = female, Sprague-Dawley, rat, blood dialysate, iv, 100 mg/kg
[12] = female, Sprague-Dawley, rat, fetus dialysate, iv, 100 mg/kg
[13] = female, Sprague-Dawley, rat, placenta dialysate, iv, 100 mg/kg
[14] = female, Sprague-Dawley, rat, amniotic fluid, iv, 100 mg/kg, with NBMPR (ENT inhibitor) 10 mg/kg i.v., co-administered
[15] = female, Sprague-Dawley, rat, blood, iv, 100 mg/kg, with NBMPR (ENT inhibitor) 10 mg/kg i.v., co-administered
[16] = female, Sprague-Dawley, rat, fetus, iv, 100 mg/kg, with NBMPR (ENT inhibitor) 10 mg/kg i.v., co-administered
[17] = female, Sprague-Dawley, rat, placenta, iv, 100 mg/kg, with NBMPR (ENT inhibitor) 10 mg/kg i.v., co-administered
[18] = placenta, + NBMPR 10 mg/kg i.v.
[19] = amniotic fluid, molnupiravir 100 mg/kg i.v. alone
[20] = fetus, molnupiravir 100 mg/kg i.v. alone
[21] = placenta, molnupiravir 100 mg/kg i.v. alone
[22] = amniotic fluid, + NBMPR 10 mg/kg i.v.

## N#C[C@@]1(c2ccc3c(N)ncnn23)O[C@H](CO)[C@@H](O)[C@H]1O [GS-441524]
[1]
  EC50: 180 nM
[2]
  Transfer ratio from mother to amniotic fluid: 0.71 ± 0.19
  Transfer ratio from mother to fetus: 0.51 ± 0.18
  Transfer ratio from mother to placenta: 0.35 ± 0.09

## CC(C)C(=O)OC[C@H]1O[C@@H](n2ccc(NO)nc2=O)[C@H](O)[C@@H]1O [Molnupiravir]
[3]
  Increase of the bioavailability of NHC: more than 90%
[4]; blood, molnupiravir 100 mg/kg i.v.
  Time up to which detected: up to 200 min
[4]; [9]
  CL: 21.89 ± 2.99 mL/min/kg
[4]; conceptus, molnupiravir 100 mg/kg i.v.
  Time for the maximum concentration in the conceptus: approximately 40 min
[4]; female, Sprague-Dawley, rat, amniotic fluid (relative to blood), iv, 100 mg/kg
  Kp: 0.05 ± 0.01
[4]; female, Sprague-Dawley, rat, amniotic fluid dialysate, intravenous, 100 mg/kg
  concentration at 60 min: 1.48 ng/mL
[4]; [10]
  AUC(0-inf): 4660 ng·h/mL
  Cmax: 2110 ± 380 ng/mL
  half-life: 828 ± 173 min
[4]; female, Sprague-Dawley, rat, amniotic fluid, iv, 100 mg/kg
  MRT: 1.73 h
[4]; female, Sprague-Dawley, rat, blood dialysate, intravenous, 100 mg/kg
  concentration at 140 min: 18.2 ng/mL
[4]; [11]
  AUC(0-inf): 61600 ng·h/mL
  Cmax: 219000 ± 42300 ng/mL
  half-life: 11 ± 2 min
[4]; female, Sprague-Dawley, rat, blood, iv, 100 mg/kg
  MRT: 0.267 h
[4]; female, Sprague-Dawley, rat, fetus (relative to blood), iv, 100 mg/kg
  Kp: 0.03 ± 0.01
[4]; female, Sprague-Dawley, rat, fetus dialysate, intravenous, 100 mg/kg
  concentration at 140 min: 3.02 ng/mL
[4]; [12]
  AUC(0-inf): 3310 ng·h/mL
  Cmax: 3540 ± 1320 ng/mL
  half-life: 29 ± 5 min
[4]; female, Sprague-Dawley, rat, fetus, iv, 100 mg/kg
  MRT: 0.7 h
[4]; female, Sprague-Dawley, rat, placenta (relative to blood), iv, 100 mg/kg
  Kp: 0.02 ± 0.009
[4]; female, Sprague-Dawley, rat, placenta dialysate, intravenous, 100 mg/kg
  concentration at 80 min: 15.1 ng/mL
[4]; [13]
  AUC(0-inf): 2420 ng·h/mL
  Cmax: 2560 ± 730 ng/mL
  half-life: 60 ± 25 min
[4]; female, Sprague-Dawley, rat, placenta, iv, 100 mg/kg
  MRT: 1.17 h
[4]; molnupiravir 100 mg/kg i.v.
  Time within which metabolized to NHC: ≤ 20 min
[5]; [14]
  AUC(0-inf): 2770 ng·h/mL
  Cmax: 2140 ± 640 ng/mL
  MRT: 88 min
  half-life: 187 ± 50 min
[5]; [15]
  AUC(0-inf): 49600 ng·h/mL
  Cmax: 261000 ± 111000 ng/mL
  MRT: 17 min
  clearance: 59.2 ± 22.6 mL/min/kg
  half-life: 12 ± 1 min
[5]; [16]
  AUC(0-inf): 1650 ng·h/mL
  Cmax: 2410 ± 180 ng/mL
  MRT: 50 min
  half-life: 26 ± 6 min
[5]; [17]
  AUC(0-inf): 1880 ng·h/mL
  Cmax: 1020 ± 190 ng/mL
  half-life: 180 ± 85 min
[5]; [18]
  MRT: 237 ± 89 min
[6]; 500 mg/kg
  Fetal finding at lower dose: decreased fetal body weight
[6]; 1000 mg/kg
  Fetal finding at high dose: internal and skeletal malformations of the fetus
[6]
  NOAEL for maternal and developmental toxicity: 250 mg/kg
[6]; pregnant rat model
  Finding at doses eight times the normal dose / expected exposure: developmental toxicity

## O=c1nc(NO)ccn1[C@@H]1O[C@H](CO)[C@@H](O)[C@H]1O [NHC, β-D-N4-hydroxycytidine]
Human ENT1
  Interaction with transporter: interacts
[3]
  Bioavailability: poor bioavailability
[4]; amniotic fluid dialysate, 60 min after administration
  Concentration in dialysate sample (representative chromatogram): 10.05 ng/mL
[4]; [19]
  AUCtissue/AUCblood (biodistribution ratio): 0.19 ± 0.03
  Cmax: 4.78 ± 0.83 ^b μg/mL
  MRT: 2.82 ± 0.13 h
  Tmax: 150 ± 33 min
  t1/2: 148 ± 52 ^b min
[4]; blood dialysate, 140 min after molnupiravir 100 mg/kg i.v.
  Concentration in dialysate sample (representative chromatogram): 960 ng/mL
[4]; [9]
  Cmax: 116500 ± 3870 ng/mL
  MRT: 0.95 ± 0.1 h
  Tmax: 40 min
  t1/2: 45 ± 5 min
[4]; dialysates of all organs
  Time post-administration until which detected: 360 min
[4]; fetus dialysate, collected at 140 min
  Concentration in dialysate sample (representative chromatogram): 185 ng/mL
[4]; [20]
  AUCtissue/AUCblood (biodistribution ratio): 0.29 ± 0.11
  Cmax: 7.20 ± 2.10 ^b μg/mL
  MRT: 2.62 ± 0.167 h
  Tmax: 123 ± 11 ^b min
  t1/2: 492 ± 305 ^b min
[4]; placenta dialysate, 80 min after administration
  Concentration in dialysate sample (representative chromatogram): 126.2 ng/mL
[4]; [21]
  AUCtissue/AUCblood (biodistribution ratio): 0.09 ± 0.01
  Cmax: 2.98 ± 0.42 ^b μg/mL
  MRT: 2.6 ± 0.167 h
  Tmax: 90 ± 16 min
  t1/2: 138 ± 18 ^b min
[4]; range over fetus, placenta, amniotic fluid
  Transfer ratio across the blood-placenta barrier: 9–29%
[5]; [22]
  AUCtissue/AUCblood (biodistribution ratio): 0.19 ± 0.05
  Cmax: 4.21 ± 0.44 ^d μg/mL
  MRT: 294 ± 77 min
  Tmax: 100 ± 14 ^d min
  t1/2: 181 ± 56 ^d min
[5]; blood, + NBMPR 10 mg/kg i.v.
  Cmax: 97260 ± 24950 ng/mL
  MRT: 56 ± 6 min
  t1/2: 66 ± 3 min
[5]; fetus, + NBMPR 10 mg/kg i.v.
  AUCtissue/AUCblood (biodistribution ratio): 0.27 ± 0.07
  Cmax: 4.69 ± 1.92 ^d μg/mL
  MRT: 762 ± 255 min
  Tmax: 93 ± 16 ^d min
  t1/2: 507 ± 178 ^d min
[5]; [18]
  AUCtissue/AUCblood (biodistribution ratio): 0.14 ± 0.06
  Cmax: 2.95 ± 0.97 ^d μg/mL
  MRT: 251 ± 65 min
  Tmax: 106 ± 12 ^d min
  t1/2: 157 ± 56 ^d min
Human ENT2
  Interaction with transporter: interacts
[7]
  Median Tmax in plasma: 1 h
[8]
  Detection in plasma of nursing pups: can be detected
